Bioassay records (PubChem BioAssay)
Kir21 block: Kir2.1 (mouse) channel inhibition. HEK293-Kir2.1, FluxOR thallium flux fluorescence; active compounds read low. B-score at 10 µM. hit rate 0.85% among 310,000;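 active means fluorescence ratio B-score at or below minus 3 SD of library scores, with starting-brightness B-score within 2 SD, cut at about -4.2 in these data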;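 further: channel flux triggered by added potassium and thallium sulfate stimulus; B-score of peak minus minimum fluorescence over baseline after thallium stimulus; more negative B-score means stronger Kir2.1 block with less thallium influx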
hERG protect: shields human hERG channel from block by proarrhythmic agents | activation (rescue from dofetilide block), less the hit threshold, % at 10 µM | Q12809 | hit rate 0.51% among 310,000 | CHO-hERG, FluxOR thallium flux, dofetilide IC70 present;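 active means activation above the mean of controls blocked by dofetilide plus 5 SD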;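 further: thallium influx through hERG after potassium depolarization seen as dye fluorescence rise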
KCNK3 block: human KCNK3 channel inhibition, primary screen; hit rate 0.84% among 340,000; CHO-KCNK3 thallium flux, FluxOR fluorescence; active compounds read low; AID 602410; O14649; B-score at 10 µM;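 active means B-score under library mean minus 4 SD, starting fluorescence ratio at most library mean plus 5 SD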;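 further: more negative B-score means stronger inhibition of thallium flux through KCNK3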
Target sequence (O14649 whole entry, looked up): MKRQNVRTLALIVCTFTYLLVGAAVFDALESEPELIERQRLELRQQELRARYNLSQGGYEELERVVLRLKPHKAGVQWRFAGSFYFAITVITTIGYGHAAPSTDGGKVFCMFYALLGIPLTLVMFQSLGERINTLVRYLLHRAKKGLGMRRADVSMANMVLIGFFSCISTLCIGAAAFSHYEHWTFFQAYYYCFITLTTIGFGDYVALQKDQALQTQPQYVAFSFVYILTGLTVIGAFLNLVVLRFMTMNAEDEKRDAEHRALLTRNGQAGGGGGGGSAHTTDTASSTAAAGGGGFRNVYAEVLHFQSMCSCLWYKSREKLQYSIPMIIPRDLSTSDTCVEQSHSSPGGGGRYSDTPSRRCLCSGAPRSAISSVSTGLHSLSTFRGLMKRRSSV
KCNQ1 inh: blocks the human KCNQ1 potassium channel | hit rate 1.3% among 310,000 | P51787 | B-score at 10 µM | CHO-K1 KCNQ1, FluxOR thallium flux fluorescence; active compounds read high;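 active means compounds whose thallium flux B-score, printed positive for inhibition, exceeds three library SD while starting fluorescence stays within three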;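 further: channel opened by potassium depolarization with thallium stimulus after 20 min compound exposure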
KCNK9 block: blocks the human KCNK9 two-pore domain potassium channel; HEK293 KCNK9, FluxOR thallium flux fluorescence; active compounds read low; B-score at 10 µM; hit rate 1.2% among 310,000;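 active means ratio B-score over 3 SD below the library mean, with starting fluorescence within 5 SD of its mean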;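 further: negative B-score means less thallium flux so channel inhibition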
KCNQ1 pot: potentiators or activators of human KCNQ1 potassium channel; AID 2648; B-score at 10 µM; hit rate 0.35% among 310,000; CHO-K1 KCNQ1, thallium flux FluxOR fluorescence; active compounds read high; P51787;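 active means fluorescence ratio B-score, a plate-corrected score, at least three library SD, with initial intensity B-score within 5 SD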
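Schedule – 37 °C overnight plating, 90-min dark dye load, 20-min compound pretreatment · System – stable KCNQ1 CHO-K1 line · Probe or stimulus – thallium- and potassium-containing depolarizing buffer · Measured by – kinetic FluxOR fluorescence, 10 s baseline plus 110 s post-stimulus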
* = called active by the depositor; i = inactive; . = no result shown. A selection: hits, their analogues and other compounds. The true share with any hit is near 3.8%.

SMILES	Kir21 block	hERG protect	KCNK3 block	KCNQ1 inh	KCNK9 block	KCNQ1 pot
Cn1c(-c2ccccc2)cnc1SCC(=O)N1CCCc2ccccc21	-7.46*	-9.4	i	i	i	i
COc1cc(/C=C2\SC(=O)N(c3cccc(Cl)c3)C2=O)cc([N+](=O)[O-])c1O	.	.	i	.	.	.
COc1ccccc1C1(CCNC(C)c2cccs2)CCOC(C(C)C)C1 (stereo unspecified)	-8.9*	-11.8	i	i	i	i
Cc1cc(NC(=O)CSc2nc(C3CC3)nc3sc(C)c(C)c23)no1	0.37	5.9*	i	i	i	9*
O=C(Oc1ccc2ccc(=O)oc2c1)c1ccccc1	0.67	-10.8	i	i	i	i
CC(C)(C)c1ccc(C(=O)NNC(=O)c2cccc(Br)c2)cc1	1.59	-5.2	i	i	i	i
CC(=O)C1C(c2ccc(Br)cc2)C2C(C)=NN=C2CC1(C)O (stereo unspecified)	-0.85	0.6	i	i	i	i
O=C(CC(c1ccccc1)c1ccccc1)Nc1ncn[nH]1	-1.03	-1.5	i	i	i	24*
COc1ccccc1N(CC(=O)NCCSCc1ccc(C)cc1)S(=O)(=O)c1ccccc1	0.04	-17.6	i	10*	i	i
O=C(NC12CC3CC(CC(C3)C1)C2)c1cc2nc(-c3ccco3)cc(C(F)(F)F)n2n1	0.61	-3.3	i	6*	i	i
C=CC[n+]1ccc(/C=C2\C=Cc3cc(C)ccc3N2CC)c2ccccc21	.	.	-14.7*	.	.	.
O=C(Nc1ccccc1N1CCCC1)c1cccnc1Cl	0.79	-7.5	i	i	i	i
CN(C)S(=O)(=O)Oc1ccsc1C(=O)Nc1ccccc1Cl	-1.33	-10.0	i	i	i	i
O=c1[nH]cnc2scc(-c3ccc(Br)cc3)c12	1.22	3.2	i	i	i	i
COc1cccc(CNCCc2c[nH]c3ccccc23)c1OCc1ccc(F)cc1	-11.5*	-15.8	i	i	i	i
CC(C)NCc1cccc([N+](=O)[O-])c1	-0.67	-3.9	i	i	i	i
Cc1ccc(S(=O)(=O)NC(C)CCc2ccccc2)cc1 (stereo unspecified)	-4.77*	-12.3	i	i	i	i
Cc1nn(-c2ccccc2)c(=O)c2ccccc12	0.49	-12.1	i	i	i	i
COc1ccc(CCNC(=O)/C(C#N)=C/c2cccc(OCc3ccccc3)c2)cc1OC	-4.4*	-12.7	i	i	i	i
Cc1ccc(NC(=O)C(c2ccccc2)c2ccccc2)c(O)c1	-1.41	-12.8	i	i	-7.77*	i
O=C(c1cccs1)c1coc2ccc(O)c(CN3CCOCC3)c12	-4.24*	-9.8	i	i	i	i
CN(CC(=O)NCCc1ccc(F)cc1)Cc1cccc(Cl)c1	-7.32*	-16.8	i	i	i	i
COc1ccc(C(c2c[nH]c3ccccc23)c2c[nH]c3ccccc23)cc1O	0.96	-4.6	i	7*	i	i
Cc1nc(NCCc2ccc(O)cc2)c2nnn(Cc3ccccc3)c2n1	-1.98	9.1*	i	i	i	i
CSc1nc2nc(C)c(C/C=C/c3ccccc3)c(=O)n2[nH]1	-0.06	-7.0	i	i	i	i
SMILES	Kir21 block	hERG protect	KCNK3 block	KCNQ1 inh	KCNK9 block	KCNQ1 pot
CC(C)Oc1ccc(C(=O)Nc2ccc(S(=O)(=O)N3CCN(C)CC3)cc2)cc1	-0.11	-11.3	i	i	-7.34*	i
CC1CN(Cc2ccccc2)C(=O)N(c2ccccc2)C1=O (stereo unspecified)	.	.	i	.	.	.
COC(=O)CSc1nc2ccccc2n1CC(=O)N(C(C)C)C(C)C	0	0.5	i	i	i	i
COC(=O)/C(=C\Nc1ccc(Cl)c2ccccc12)c1ncc(C(F)(F)F)cc1Cl	-0.83	-6.1	i	i	i	i
Cc1nnc(Sc2cc(NCCCO)c([N+](=O)[O-])c3nonc23)s1	-7.11*	-23.5	i	10*	-7.22*	i
C/C(=N\NC(=S)NCCc1ccccc1)c1ccc(C#N)cc1	-0.06	-7.3	i	i	i	i
COc1ccc(NC(C)=O)cc1S(=O)(=O)NC(Cc1ccccc1)C(=O)NCc1ccccc1C (stereo unspecified)	-0.81	-3.5	i	i	i	i
C/C=C/c1ccc(OCCN2CCc3ccccc3C2)c(OC)c1	-11.2*	-17.5	i	i	i	i
O=C(COc1ccccc1C(=O)Nc1ccccc1)NCCc1ccccc1	-0.58	-8.9	i	i	i	i
O=C(Nc1ccccc1N1CCCCC1)c1ccc(Cl)cc1	0.02	-7.2	i	i	-6.69*	i
CCCCCCCSc1ncnc2[nH]ncc12	.	.	i	.	.	.
Cc1ccc(OC(=O)c2ccc(Br)o2)cc1	2.89	22.2*	i	i	i	i
Cc1sc2nc[nH]c(=S)c2c1-c1ccccc1	-0.17	20.3*	i	i	i	12*
Cc1cc(C)c(C(N)=O)c(Nc2ccc(F)cc2)n1	-0.44	-5.0	i	i	i	i
Cc1cc(C(=O)N/N=C/c2ccc(N(C)C)cc2)c2ccccc2n1	0.24	-8.1	i	i	i	i
COc1cc(OC)c(OC)cc1CNC(=O)c1cc(=O)c2ccccc2o1	3.07	-5.9	i	i	i	9*
COC(=O)c1ccnc(/C=N/O)c1	0.36	6.2*	i	i	i	i
CCC(C)c1ccccc1NC(=O)CN1CCN(C/C=C/c2ccccc2)CC1 (stereo unspecified)	-4.52*	-13.9	i	i	i	i
CCOC(=O)C1=C(C)c2ccccc2OC1(C(=O)OCC)C(C)C (stereo unspecified)	.	.	i	.	.	.
CC(C)(C)c1ccccc1OCCCCCn1ccnc1	-7.37*	-21.7	i	i	i	i
COc1ccc(NC(=S)Nc2ccccc2OC)c(OC)c1	1.58	-13.3	i	i	i	i
CC1(C)CC1C(=O)Nc1ccc([N+](=O)[O-])cc1Br (stereo unspecified)	-1.6	-7.3	i	i	i	i
O=[N+]([O-])/C(C=Nc1ccccc1O)=C\Nc1ccccc1O	-0.04	-12.1	i	i	i	i
c1ccc(-c2nnnn2-c2ccccn2)cc1	.	.	i	.	.	.
COCCn1c(=O)c2c(nc3n2CC(C)CN3Cc2ccccc2)n(C)c1=O (stereo unspecified)	-0.1	-3.8	i	i	i	i
